Series [1] relates to HCT-116. Description: Increase in LC3-2 levels in human HCT116 cells at 30 uM after 48 hrs in presence of z-IETD-FMK by Western blot analysis. It is filed as functional, cell-based. The gist of the method: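 HCT116 cells were cultured 48 h with 30 μM compound, with or without 20 μM z-IETD-FMK. Lysates were made in SDS loading buffer and 10–30 μg protein was resolved by 6–15% SDS-PAGE and transferred to PVDF. Blots were probed for cleaved caspase-8, beclin 1, cleaved beclin 1 and LC3-II, and detected by ECL.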

Series [2] has as its system HCT-116. Put plainly: Induction of autophagy in human HCT116 cells assessed as increase in beclin 1 expression at 30 uM at 24 hrs by Western blot analysis. Format: functional, cell-based. (In general: A western blot detects proteins with antibodies after separation by electrophoresis.)
Series [3] is described as follows: Toxicity in BALB/c-nu mouse xenografted with human HCT116 cells assessed as overt toxicity at 2.5 to 5 mg/kg, ip administered three times per week for 28 days measured during compound dosing relative to control. Format: organism-based. The settings on record: in vivo, 672 h. The gist of the method:
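Nude mice carried subcutaneous flank HCT116 implants (2 × 10^6 cells in 200 μL medium). At about 200 mm3 they were randomised into groups of five. Compound at 2.5 or 5 mg/kg in saline with 0.5% Tween 80 was given ip three times weekly for 4 weeks; controls received vehicle. Body weight was monitored throughout for toxicity.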
A general note: A xenograft is tissue or cells of one species grown in another, often human tumour cells in immunodeficient mice.

The subject of series [4] is HCT-116. Put plainly: Antitumor activity against human HCT116 cells xenografted in BALB/c-nu mouse assessed as inhibition of tumor volume at 5 mg/kg, ip administered three times per week for 28 days measured every 3 to 4 days of dosing relative to control. To be noted: HCT-116, ip. It is filed as functional. The procedure, abridged: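 HCT116 cells (2 × 106 in 200 μL medium) injected subcutaneously into the right flank of nude mice; at ~200 mm3, mice randomized into groups of five. Compound at 2.5 or 5 mg/kg, dissolved in normal saline with 0.5% Tween 80, given ip three times weekly for 28 days; vehicle controls got equal volume. Tumor volume measured by caliper every 3–4 days.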

Series [5] relates to HCT-116. Put plainly: Induction of autophagy in human HCT116 cells assessed as increase in LAMP1 expression at 30 uM at 24 hrs by Western blot analysis. It is filed as functional, cell-based.
The test system of series [6] is HCT-116. Description: Induction of apoptosis in human HCT116 cells assessed as activation of caspase 3 at 10 to 30 uM after 48 hrs by Western blot analysis. It is filed as functional, cell-based. The gist of the method:
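HCT116 cells were treated with the indicated concentrations for 48 h. Lysates were prepared in SDS sample buffer and 10–30 μg protein was separated by SDS-PAGE, blotted to PVDF and blocked in 5% BSA. Cleaved caspase-8, -9, -3 and PARP were detected by ECL.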

In series [7] the test system is MDA-MB-231. Put plainly: Antiproliferative activity against human MDA-MB-231 cells after 24 to 72 hrs by SRB assay. Format: functional, cell-based. The gist of the method: (§1)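 Cells from ATCC were grown at 37 °C in 5% CO2, in RPMI 1640 (A549, HCT116, SNU-638) or DMEM (MDA-MB-231, SK-HEP-1, MRC5) with 10% FBS. They were seeded at 6 × 10^3 cells/well for 24 h, then exposed for 72 h. Cells were TCA-fixed, stained with 0.4% SRB, and read at 515 nm against day-zero plates. IC50 came from nonlinear regression, as means ± SD.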
(In general: Sulforhodamine B stains cellular protein and so reports cell mass.)

Series [8] deals with HCT-116. Description: Growth inhibition of human HCT116 cells after 24 hrs by SRB assay. It is filed as functional, cell-based. The procedure, abridged: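 SRB assay. Cells were seeded at 6 × 10^3/well, grown 24 h, then fixed as day-zero controls or treated 24 or 48 h. They were fixed with 10% TCA and stained with 0.4% SRB in 1% acetic acid; dye was dissolved in 10 mM Tris pH 10.0 and read at 515 nm. Proliferation was normalized to day zero and control, and IC50 came from nonlinear regression. n = 3.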

The target in series [9] is c-Jun N-terminal kinase, JNK (Homo sapiens) (UniProt P45983+P53779+P45984). Put plainly: Activation of JNK in human HCT116 cells after 24 hrs by Western blot analysis. Format: cell-based.
The target in series [10] is Mitogen-activated protein kinase; ERK1/ERK2 (Homo sapiens) (UniProt P27361+P28482). Description: Inhibition of ERK1/2 phosphorylation in human HCT116 cells after 24 hrs by Western blot analysis. It is filed as cell-based.
Series [11] can be described thus: Inhibition of PI3K/Akt/mTOR in human HCT116 cells assessed as upregulation of PTEN at 10 to 30 uM after 24 hrs by Western blot analysis. Format: cell-based. The gist of the method:
(§2)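 HCT116 cells (RPMI 1640, 10% FBS, 37 °C, 5% CO2) exposed to the compound for 24 h, then lysed in 2× SDS sample buffer with NaF and orthovanadate and boiled. BCA-normalised protein (10−30 μg) run on 6−15% SDS-PAGE and blotted to PVDF. Blocked in 5% BSA/PBS-Tween, probed for PI3K, PTEN, Akt and mTOR, and detected by ECL. Blots are representative of three determinations.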

The test system of series [12] is SNU-638. Description: Antiproliferative activity against human SNU638 cells after 24 to 72 hrs by SRB assay. Format: functional, cell-based. The gist of the method: as §1
Series [13] relates to HCT-116. Description: Antitumor activity against human HCT116 cells xenografted in BALB/c-nu mouse assessed as inhibition of tumor weight at 2.5 mg/kg, ip administered three times per week for 28 days measured post dosing relative to control. It is filed as functional. The settings on record: HCT-116, ip, 672 h. The gist of the method:
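Nude mice bearing subcutaneous HCT116 flank tumors (2 × 10^6 cells) were randomized at ~200 mm3, five per group. Dosing was 2.5 or 5 mg/kg ip in saline/0.5% Tween 80, three times weekly for 28 days, with vehicle controls. Tumors were excised on day 28 and weighed; inhibition was expressed against the vehicle group.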

The subject of series [14] is A549. Description: Antiproliferative activity against human A549 cells after 24 to 72 hrs by SRB assay. It is filed as functional, cell-based. The gist of the method:
as §1

Series [15] relates to HCT-116. Put plainly: Induction of autophagy in human HCT116 cells assessed as downregulation of p62 expression at 10 to 30 uM after 24 hrs by Western blot analysis. Format: functional, cell-based. The procedure, abridged:
(§3)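 HCT116 cells were cultured 24 h with the indicated concentrations. Lysates were made in SDS buffer with NaF and orthovanadate and quantified by BCA; 10–30 μg protein was separated by 6–15% SDS-PAGE and transferred to PVDF. After 5% BSA blocking, blots were probed for LC3-II, beclin 1, p62, LAMP1 and cathepsin D, with ECL detection.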

Series [16] is described as follows: Inhibition of PI3K/Akt/mTOR in human HCT116 cells assessed as downregulation of PI3K p85 at 10 to 30 uM after 24 hrs by Western blot analysis. It is filed as cell-based. The gist of the method:
as §2

For series [17], the system named is HCT-116. Description: Cell cycle arrest in human HCT116 cells assessed as accumulation at subG1 phase at 20 uM after 48 hrs by propidium iodide staining based flow cytometry. It is filed as functional.
In series [18] the test system is HCT-116. Description: Induction of autophagy in human HCT116 cells assessed as accumulation of beclin 1 after 24 hrs by Western blot analysis. It is filed as functional, cell-based. The gist of the method:
as §3

Series [19] concerns HCT-116. Put plainly: Induction of autophagy in human HCT116 cells assessed as formation of acidic vesicular organelles at 20 uM after 24 hrs in presence of bafilomycin A1 by acridine orange staining based assay. Format: functional, cell-based. The procedure, abridged: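 Cells were seeded at 1 × 10^5/well, grown 24 h, then treated 24 h with 20 μM compound, 2.5 nM bafilomycin A1, or both. They were stained with acridine orange (2 μg/mL) for 15 min and washed in DPBS. AO-positive cells were quantified by high-content imaging and expressed as an index versus vehicle. Triplicates.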

Activity calls are given as the source filed them. The calls are words filed in the database; no cut-off is given here.

Mitogen-activated protein kinase; ERK1/ERK2 (Homo sapiens), sequence (P27361 whole entry, looked up): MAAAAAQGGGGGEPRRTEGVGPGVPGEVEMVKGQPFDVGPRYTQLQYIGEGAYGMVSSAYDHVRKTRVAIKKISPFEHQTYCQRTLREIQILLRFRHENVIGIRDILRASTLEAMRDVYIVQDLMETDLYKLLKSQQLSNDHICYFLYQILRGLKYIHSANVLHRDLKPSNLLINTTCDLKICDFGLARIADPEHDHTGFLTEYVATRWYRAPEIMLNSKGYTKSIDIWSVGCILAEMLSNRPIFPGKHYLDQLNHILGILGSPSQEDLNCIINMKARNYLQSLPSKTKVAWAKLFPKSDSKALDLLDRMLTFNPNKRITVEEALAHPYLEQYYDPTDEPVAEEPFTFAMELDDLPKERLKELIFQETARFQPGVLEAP
Mitogen-activated protein kinase; ERK1/ERK2 (Homo sapiens), sequence (P28482 whole entry, looked up): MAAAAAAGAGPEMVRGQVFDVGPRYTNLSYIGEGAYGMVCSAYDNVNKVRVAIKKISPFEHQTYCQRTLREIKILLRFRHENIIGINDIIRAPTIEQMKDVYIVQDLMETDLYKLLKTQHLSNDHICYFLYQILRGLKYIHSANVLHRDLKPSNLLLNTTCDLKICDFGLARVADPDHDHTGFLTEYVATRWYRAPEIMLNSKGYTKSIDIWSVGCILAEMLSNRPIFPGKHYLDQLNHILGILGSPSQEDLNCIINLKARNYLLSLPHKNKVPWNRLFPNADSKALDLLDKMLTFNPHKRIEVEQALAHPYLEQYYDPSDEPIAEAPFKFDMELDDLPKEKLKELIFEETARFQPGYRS

What is called inhibition in vivo is the drop in the measured response relative to a control, in per cent. Broadly, the IC50 is the midpoint of a concentration-inhibition curve. Low values mean inhibition by little substance, high ones a need for much substance. For the molecule `C[C@H]1CC[C@@]2(OC1)O[C@H]1C[C@H]3[C@@H]4CC=C5C[C@@H](O)C[C@@H](O[C@@H]6O[C@H](C)[C@H](O)[C@H](O[C@@H]7OC[C@@H](O)[C@H](O)[C@H]7O)[C@H]6O[C@@H]6O[C@H](CO)[C@@H](O)[C@H](O)[C@H]6O)[C@]5(C)[C@H]4CC[C@]3(C)[C@H]1[C@@H]2C`, the result in series [1], in [2], in [5], in [6] and in series [15] was Active. The Activity entry in series [3] was “Non-Toxic”; in series [17] it was 12.56%; in series [18], “Dose-dependent effect”. Moreover, the inhibition in vivo at 5 mg/kg in series [4] was 57.5%. Further, the IC50 in series [7] came out at 29.6 µM; in [8] (HCT-116, 24 h), 28.9 µM; in series [12], 14.8 µM; in [14], 26 µM. Besides, in series [8], the “growth inhibition (GI)” value is “Dose-dependent effect”. For the same molecule, the outcome in [9] and in series [19] was inactive. Besides, the inhibition result in series [10] was “Dose-dependent effect”. The inhibition entry in [11] and in [16] was “Active” in each case. The inhibition in vivo at 2.5 mg/kg in series [13] was found to be 43%.

These data come from ChEMBL document CHEMBL4477197, “Antitumor Activity of Spicatoside A by Modulation of Autophagy and Apoptosis in Human Colorectal Cancer Cells” (J Nat Prod, 2016).
